Screens from PubChem BioAssay.
Candida biofilm: kills Candida albicans biofilms; C. albicans biofilm + clotrimazole, Alamar Blue; inhibition, % at 6 µM; hit rate 0.14% among 85,000; AID 834;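 active = inhibition above 20%; inactive = inhibition below 20%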;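 note: preformed 24 hr biofilms exposed to compound for 48 hr; 0% = biofilm without compound and 100% = blank killed by clotrimazole plus chlorhexidine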
PTK2B oligo ant: blocks oligomerization of human Pyk2 in cells; Q14289; Q293 cells, Pyk2 FERM NanoBiT luminescence; active compounds read low; z-score (the deposit names both 25 µM and 10 µM); hit rate 0.83% among 99,000;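 active = Z-score of -3 or lower, scaled per plate to the spread of control and sample wells; inactive = z-score above -3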;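 note: negative z-score means lost luminescence so less FERM oligomerization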
PostGolgi ctrl: growth of the yeast control strain, post-Golgi counter-screen; efflux-deficient yeast background strain, growth absorbance A615, 16 h; inhibition, % at 10 µM; hit rate 5% among 98,000
Ecoli tolC: growth inhibitors of E. coli BW25113 tolC mutant; OD615; growth inhibition, % at 10 µM (by protocol); hit rate 2.2% among 65,000;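 active = growth inhibition at or above a cutoff equal to the mean over every tested compound plus 3 SD, cut at about 60% in these data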;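 note: growth measured after 20 h incubation at 37 °C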
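Material: E. coli BW25113 ΔtolC::kan, tolC deletion mutant strain. Measure: percent growth inhibition. Schedule: 37 °C, 20 h exposure. Doses: single-point testing at 10 µM. Signal: A615 absorbance measurement. Buffer or medium: kanamycin-containing LB broth (50 µg/mL).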
PostGolgi yeast: growth inhibition of a yeast mutant, post-Golgi transport screen | hit rate 0.9% among 98,000 | inhibition, % at 10 µM | AID 739 | post-Golgi transport phenotypic cell assay;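 note: yeast cells grown in 1536-well plates; yeast grown about 18 h at 30C before absorbance read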
FAK inh: inhibitors of human focal adhesion kinase; hit rate 0.84% among 97,000; inhibition, %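 (tested at 7 µM)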; AID 727; biochemical FAK kinase activity assay; in the data active = inhibition above about 19%;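 note: 0% = DMSO and 100% = reference compound high control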
Target sequence (Q05397 whole entry, looked up): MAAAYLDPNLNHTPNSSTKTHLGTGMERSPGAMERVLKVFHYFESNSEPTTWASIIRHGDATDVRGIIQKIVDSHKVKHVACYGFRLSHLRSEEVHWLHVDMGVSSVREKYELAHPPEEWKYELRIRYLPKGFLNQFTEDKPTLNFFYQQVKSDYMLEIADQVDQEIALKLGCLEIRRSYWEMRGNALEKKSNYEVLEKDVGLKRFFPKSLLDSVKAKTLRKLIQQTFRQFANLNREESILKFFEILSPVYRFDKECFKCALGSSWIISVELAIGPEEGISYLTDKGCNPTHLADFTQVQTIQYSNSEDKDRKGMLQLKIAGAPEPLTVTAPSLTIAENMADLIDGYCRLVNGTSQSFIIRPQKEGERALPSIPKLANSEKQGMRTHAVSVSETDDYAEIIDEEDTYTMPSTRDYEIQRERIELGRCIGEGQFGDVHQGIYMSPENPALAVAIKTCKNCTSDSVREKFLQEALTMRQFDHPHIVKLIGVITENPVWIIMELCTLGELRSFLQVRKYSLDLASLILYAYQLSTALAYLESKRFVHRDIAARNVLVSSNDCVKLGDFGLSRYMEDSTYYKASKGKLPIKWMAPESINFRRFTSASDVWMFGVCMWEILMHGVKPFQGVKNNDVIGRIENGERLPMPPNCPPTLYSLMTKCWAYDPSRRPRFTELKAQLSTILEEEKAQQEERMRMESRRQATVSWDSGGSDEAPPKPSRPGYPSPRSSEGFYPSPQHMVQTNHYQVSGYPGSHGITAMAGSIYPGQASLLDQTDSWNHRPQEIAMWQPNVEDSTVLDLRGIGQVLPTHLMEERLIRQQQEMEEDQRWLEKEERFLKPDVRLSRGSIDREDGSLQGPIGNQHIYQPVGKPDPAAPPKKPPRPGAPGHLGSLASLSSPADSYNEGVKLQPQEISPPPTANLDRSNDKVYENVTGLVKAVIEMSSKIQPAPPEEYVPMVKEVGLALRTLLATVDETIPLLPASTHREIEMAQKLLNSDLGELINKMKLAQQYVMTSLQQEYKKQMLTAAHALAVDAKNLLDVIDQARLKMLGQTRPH
* hit, by the source's call; x = not tested or not shown. Hits are enriched below; roughly 6.9% of the tested compounds scored in any of these assays. Cut-off read from the data, not from the text of the source, unless noted: active = inhibition above about 30%; inactive = the rest.

SMILES	Candida biofilm	PTK2B oligo ant	PostGolgi ctrl	Ecoli tolC	PostGolgi yeast	FAK inh
O=c1c2c3c(sc2ncn1Cc1ccc(F)cc1)CCC3	x	-0.81	2.0	x	-6.7	1.4
O=c1cc2c(nn1Cc1cccc(Cl)c1)-c1ccccc1CC2	2.4	0.74	75.8*	x	19.7	-1.2
Cc1ccc(OCCCCn2cnc3ccccc32)c(C)c1	5.7	0.6	32.2*	x	-3.5	4.6
CCOC(=O)Cn1c(CN(C)Cc2ccccc2)nc2c1c(=O)n(C)c(=O)n2C	x	0.58	x	-2.5	x	52.6*
CCOC(=O)Cn1cc(C=O)c2ccccc21	-3.2	-0.56	0.8	x	42.1*	2.0
COc1ccc(NC(=O)C2CCN(S(=O)(=O)c3cccc4cccnc34)CC2)cc1OC	7.2	x	-3.9	-0.1	4.0	x
COc1ccccc1NS(=O)(=O)c1cc(C)ccc1C	0.5	0.25	21.6	x	-4.0	3.4
CCC(C(=O)NC(C)CCc1ccccc1)n1nc(C)n2c(cc3occc32)c1=O (stereo unspecified)	x	0.3	7.6	30.9	-4.5	x
CCN(CC)c1ccc(CC(=O)NC(C)Cc2ccccc2)cc1 (stereo unspecified)	x	0.43	17.8	x	-3.3	-0.6
Cc1ccc(SCC(=O)Nc2ccc(-c3nnc(-c4ccco4)o3)cc2)cc1	x	-0.58	-13.6	x	-6.5	11.9
N#CCSc1nc2ccccc2c(=O)n1CCC(=O)NC1CCCCC1	2.5	1.84	34.7*	-0.8	-6.2	4.2
CC1CCC(C(C)C)C(OCC(O)CN2CCN(Cc3ccccc3)CC2)C1 (stereo unspecified)	x	1.48	30.1*	x	103.5*	-6.5
N#CC1=C2Nc3ccccc3N2C(=O)NC1(c1ccccc1)C(F)(F)F (stereo unspecified)	x	-3.07*	10.6	x	4.2	-0.9
O=C(CSc1nnnn1-c1ccccc1)Nc1ncc(Cc2cc(Cl)ccc2Cl)s1	x	0.21	9.4	x	-5.9	-4.3
COC(=O)c1ccc2c(=O)n(CC3CCCO3)c(SCC(=O)Nc3ccccc3OC)nc2c1 (stereo unspecified)	-3.7	-1.81	32.8*	16.4	-8.8	7.2
CCCCN=C(C)c1c(O)c2ccccc2oc1=O	1.2	1.18	-9.1	12.7	-12.8	-8.5
CCOC(=O)C(=Cc1ccc(F)cc1)C(=O)OCC	x	x	9.3	x	3.9	-2.4
Cc1nn(Cc2ccccc2Cl)c(C)c1NC(=O)NC12CC3CC(CC(C3)C1)C2	x	-2.89	34.7*	x	-4.9	-3.3
COc1ccc(OC)c(C(c2nnnn2C2CCCC2)N2CCN(c3ccc(F)cc3)CC2)c1 (stereo unspecified)	6.1	-3.25*	6.4	10.0	-10.4	-1.6
CC1(CC(=O)N/N=C/c2ccc(OCc3ccc(Cl)cc3Cl)cc2)OCCCO1	x	0.32	42.4*	x	1.0	1.1
CCSC1=C(C#N)C(c2ccccc2Cl)CC(=O)N1 (stereo unspecified)	x	-0.39	15.4	1.6	-1.6	-0.6
CCn1nnc(NC(=O)c2cccnc2Cl)n1	8.7	-0.06	-6.1	x	-1.9	2.5
CCOC(=O)c1sc(C(=O)OCC)c(OCCO)c1OCCO	6.0	0.16	-0.6	-9.8	-2.0	-6.9
NC(=O)c1ccc(C(F)(F)F)n(Cc2ccccc2Cl)c1=O	x	-1.14	44.4*	x	1.8	7.8
CCc1ccc(NSc2ccccc2[N+](=O)[O-])cc1	x	-3.02*	24.6	x	-4.9	5.1
SMILES	Candida biofilm	PTK2B oligo ant	PostGolgi ctrl	Ecoli tolC	PostGolgi yeast	FAK inh
CCOC(=O)Cn1c(CN2CCc3ccccc3C2)nc2c1c(=O)n(C)c(=O)n2C	1.9	x	10.4	-1.9	3.9	x
N#Cc1c(N)n(CCNC(=O)c2cccs2)c2nc3ccccc3nc12	7.4	-1.04	-2.2	14.5	3.3	x
Cc1nc(C(F)(F)F)c(C(=O)NC(=O)Nc2ccc(OC(F)(F)F)cc2)s1	x	-0.13	6.8	x	-22.6	-2.1
CCCCNc1ncnc2c1cnn2-c1ccccc1	-1.3	-1.54	14.6	11.7	5.2	4.3
N#C/C(=C/c1ccc(N2CCCCCC2)o1)c1ccc(F)cc1	6.7	0.41	5.0	34.6	30.2*	-2.0
Cc1cc(NC(=O)c2oc3ccccc3c2C)ccc1-n1cnnn1	11.2	-0.48	34.3*	12.0	-7.5	-0.3
COC(=O)c1ccc(Cn2cc(Cl)cn2)cc1	6.7	-0.38	2.4	3.5	-5.2	3.8
CCCCOC(=O)CSc1nnc(-c2cc(OC)c(OC)c(OC)c2)o1	6.9	0.58	32.1*	16.6	-2.3	-1.3
